What was measured:
[1] = molecular target: Phosphatidylinositol 4,5-bisphosphate 3-kinase catalytic subunit alpha isoform (Homo sapiens, UniProt P42336); test: Inhibition of human recombinant p110alpha
Procedure, shortened: (§1)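 Recombinant p110/p85 complexes (p110d/p85 commercial; p110a/p85 and p110b/p85 prepared in-house), 0.1 µg enzyme with 10 µg L-α-phosphatidylinositol in Tris-HCl pH 7.4/NaCl/EDTA buffer, 1% DMSO final. 1 h at room temperature, stopped with HCl. Lipids extracted, resolved by TLC, radiolabel quantified. Means of two experiments.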

[2] = molecular target: Phosphatidylinositol 4,5-bisphosphate 3-kinase catalytic subunit beta isoform (Homo sapiens, UniProt P42338); test: Inhibition of human recombinant p110beta; procedure, shortened: as §1
Sequence of Phosphatidylinositol 4,5-bisphosphate 3-kinase catalytic subunit beta isoform (P42338 whole entry, canonical isoform): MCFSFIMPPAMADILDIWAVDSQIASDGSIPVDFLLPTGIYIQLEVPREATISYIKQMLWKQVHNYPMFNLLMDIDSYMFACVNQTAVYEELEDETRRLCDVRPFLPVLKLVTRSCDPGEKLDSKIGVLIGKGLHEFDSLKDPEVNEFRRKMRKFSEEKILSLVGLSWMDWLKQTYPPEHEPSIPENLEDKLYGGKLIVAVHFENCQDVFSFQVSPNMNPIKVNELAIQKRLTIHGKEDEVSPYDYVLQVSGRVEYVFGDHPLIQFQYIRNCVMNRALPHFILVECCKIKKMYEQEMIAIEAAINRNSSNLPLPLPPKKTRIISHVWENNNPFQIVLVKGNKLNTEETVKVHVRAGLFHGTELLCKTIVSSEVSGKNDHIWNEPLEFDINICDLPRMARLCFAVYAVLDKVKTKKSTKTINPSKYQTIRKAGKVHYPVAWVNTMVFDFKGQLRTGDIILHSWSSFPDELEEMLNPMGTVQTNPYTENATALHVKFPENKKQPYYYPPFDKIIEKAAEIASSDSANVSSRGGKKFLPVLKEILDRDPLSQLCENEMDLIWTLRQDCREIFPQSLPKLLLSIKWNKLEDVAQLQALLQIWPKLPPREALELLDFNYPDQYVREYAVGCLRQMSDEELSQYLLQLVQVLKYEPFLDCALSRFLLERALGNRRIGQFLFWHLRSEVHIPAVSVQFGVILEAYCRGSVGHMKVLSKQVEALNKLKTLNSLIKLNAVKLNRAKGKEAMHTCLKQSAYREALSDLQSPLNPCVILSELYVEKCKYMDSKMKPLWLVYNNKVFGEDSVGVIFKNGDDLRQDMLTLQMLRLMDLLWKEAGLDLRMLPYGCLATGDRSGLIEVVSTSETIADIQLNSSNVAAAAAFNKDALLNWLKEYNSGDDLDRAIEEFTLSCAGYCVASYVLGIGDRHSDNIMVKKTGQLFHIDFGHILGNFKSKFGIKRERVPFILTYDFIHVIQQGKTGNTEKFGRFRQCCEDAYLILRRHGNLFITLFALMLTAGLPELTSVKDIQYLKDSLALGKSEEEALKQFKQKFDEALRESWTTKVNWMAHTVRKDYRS

[3] = molecular target: T1, Phosphatidylinositol 4,5-bisphosphate 3-kinase catalytic subunit delta isoform (Homo sapiens, UniProt O00329); test: Inhibition of human recombinant p110delta; procedure, shortened: as §1
T1 sequence (O00329 whole entry): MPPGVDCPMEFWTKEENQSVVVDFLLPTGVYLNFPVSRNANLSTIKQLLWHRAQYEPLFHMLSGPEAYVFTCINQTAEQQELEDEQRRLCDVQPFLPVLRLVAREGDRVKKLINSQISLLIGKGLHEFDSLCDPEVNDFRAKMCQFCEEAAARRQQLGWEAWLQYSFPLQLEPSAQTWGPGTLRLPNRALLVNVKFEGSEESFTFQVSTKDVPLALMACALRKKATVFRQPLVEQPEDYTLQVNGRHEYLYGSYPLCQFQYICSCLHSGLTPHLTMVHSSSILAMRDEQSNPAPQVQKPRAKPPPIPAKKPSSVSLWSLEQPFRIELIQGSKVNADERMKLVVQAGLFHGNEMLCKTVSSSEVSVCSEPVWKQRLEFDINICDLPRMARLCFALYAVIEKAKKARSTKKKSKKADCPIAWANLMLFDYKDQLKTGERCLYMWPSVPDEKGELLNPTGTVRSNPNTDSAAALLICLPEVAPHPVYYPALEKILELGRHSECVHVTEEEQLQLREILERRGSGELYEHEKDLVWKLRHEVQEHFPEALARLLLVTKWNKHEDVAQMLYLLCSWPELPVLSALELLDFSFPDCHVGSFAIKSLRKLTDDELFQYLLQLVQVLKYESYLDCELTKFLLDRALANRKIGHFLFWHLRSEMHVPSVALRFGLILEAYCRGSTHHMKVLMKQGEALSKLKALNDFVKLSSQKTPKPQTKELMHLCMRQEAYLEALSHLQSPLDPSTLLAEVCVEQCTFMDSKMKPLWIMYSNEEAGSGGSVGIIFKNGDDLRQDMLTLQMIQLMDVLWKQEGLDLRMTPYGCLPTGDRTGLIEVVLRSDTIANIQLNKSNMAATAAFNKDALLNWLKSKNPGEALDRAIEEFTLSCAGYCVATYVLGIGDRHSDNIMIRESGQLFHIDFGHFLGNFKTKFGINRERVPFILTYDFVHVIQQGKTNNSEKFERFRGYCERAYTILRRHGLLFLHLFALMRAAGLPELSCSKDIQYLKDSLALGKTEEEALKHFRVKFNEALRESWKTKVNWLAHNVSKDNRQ

[4] = Antiproliferative activity against human NZB5 cells; assay type: functional, cell-based
Procedure, shortened: (§2)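 Early-passage human cancer cell lines grown in alpha-modified MEM with insulin, transferrin, selenite and 5% FBS; 1000 cells per well. Drug added in 10-fold concentration steps up to 20 µM; incubated five days under 5% O2, 5% CO2, 90% N2. [3H]thymidine (0.04 µCi/well) added for the last 6 h, incorporation counted. Duplicates per dose; IC50 from exponential least-squares fit.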

[5] = Antiproliferative activity against human NZOV9 cells; assay type: functional, cell-based; procedure, shortened: as §2

Sequence of Phosphatidylinositol 4,5-bisphosphate 3-kinase catalytic subunit alpha isoform (P42336 whole entry, canonical isoform): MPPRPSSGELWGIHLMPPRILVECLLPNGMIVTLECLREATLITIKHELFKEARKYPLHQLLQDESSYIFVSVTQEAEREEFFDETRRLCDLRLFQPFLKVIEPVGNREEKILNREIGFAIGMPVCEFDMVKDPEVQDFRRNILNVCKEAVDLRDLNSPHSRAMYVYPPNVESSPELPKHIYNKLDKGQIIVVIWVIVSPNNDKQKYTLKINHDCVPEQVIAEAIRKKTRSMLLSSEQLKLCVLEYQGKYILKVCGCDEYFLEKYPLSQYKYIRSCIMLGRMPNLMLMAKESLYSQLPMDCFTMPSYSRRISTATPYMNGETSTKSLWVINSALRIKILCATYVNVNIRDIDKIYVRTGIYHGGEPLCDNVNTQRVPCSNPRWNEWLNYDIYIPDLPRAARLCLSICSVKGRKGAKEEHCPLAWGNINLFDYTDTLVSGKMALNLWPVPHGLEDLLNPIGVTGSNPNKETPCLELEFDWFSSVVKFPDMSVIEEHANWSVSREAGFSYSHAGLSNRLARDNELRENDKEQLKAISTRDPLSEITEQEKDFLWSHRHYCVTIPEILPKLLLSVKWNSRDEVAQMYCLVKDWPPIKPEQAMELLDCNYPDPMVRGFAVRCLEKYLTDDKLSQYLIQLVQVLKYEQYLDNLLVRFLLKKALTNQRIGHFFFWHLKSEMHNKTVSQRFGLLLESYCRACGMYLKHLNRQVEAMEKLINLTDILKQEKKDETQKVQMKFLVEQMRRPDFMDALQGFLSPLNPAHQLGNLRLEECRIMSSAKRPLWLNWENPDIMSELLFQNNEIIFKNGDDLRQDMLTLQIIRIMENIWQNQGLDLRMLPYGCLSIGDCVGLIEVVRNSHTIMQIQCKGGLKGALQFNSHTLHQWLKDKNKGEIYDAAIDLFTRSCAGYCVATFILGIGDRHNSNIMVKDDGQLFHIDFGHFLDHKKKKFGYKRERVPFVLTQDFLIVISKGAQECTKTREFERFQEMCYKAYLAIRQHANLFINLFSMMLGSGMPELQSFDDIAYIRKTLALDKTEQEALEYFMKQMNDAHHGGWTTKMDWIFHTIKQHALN

Row | Structure (SMILES) | IC50 [1] [µM] | IC50 [2] [µM] | IC50 [3] [µM] | IC50 [4] [µM] | IC50 [5] [µM]
1 | Cc1ccc([N+](=O)[O-])cc1S(=O)(=O)N(C)/N=C/c1cnc2ccc(Br)cn12 |  |  |  | 0.069 | 
2 | Cc1ccc([N+](=O)[O-])cc1S(=O)(=O)N(C)/N=C/c1cn(C)c2ccccc12 | > 10 | > 10 | > 10 | 15 | > 20
3 | Cc1ccc([N+](=O)[O-])cc1S(=O)(=O)N(C)/N=C/c1cccc2ccccc12 | > 10 | > 10 | > 10 | > 20 | > 20
4 | Cc1ccc([N+](=O)[O-])cc1S(=O)(=O)N(C)/N=C/c1cncn1C | > 10 | > 10 | > 10 | > 20 | > 20
5 | Cc1ccc([N+](=O)[O-])cc1S(=O)(=O)N(C)/N=C/c1coc2ccccc12 | > 10 | > 10 | > 10 | 12 | 8.5
6 | Cc1ccc([N+](=O)[O-])cc1S(=O)(=O)N(C)/N=C/c1ncc2ccccn12 | > 10 | > 10 | > 10 | 2.1 | 1.2
7 | Cc1ccc([N+](=O)[O-])cc1S(=O)(=O)N(C)/N=C/c1cnc2n1CCCC2 | > 10 | > 10 | > 10 | 10 | 10
8 | Cc1ccc([N+](=O)[O-])cc1S(=O)(=O)N(C)/N=C/c1cncc2c(Br)cccc12 | > 10 | > 10 | > 10 | 5.7 | 12
9 | Cc1ccc([N+](=O)[O-])cc1S(=O)(=O)N(C)/N=C/c1csc2ccccc12 | > 10 | > 10 | > 10 | > 20 | > 20
10 | Cc1ccc([N+](=O)[O-])cc1S(=O)(=O)N(C)/N=C/c1ncn2ccccc12 | > 10 | > 10 | > 10 | 3.3 | 

Further lines, with some results ahead:

Row | IC50 [1] [µM] | IC50 [2] [µM] | IC50 [3] [µM] | Structure (SMILES) | IC50 [4] [µM] | IC50 [5] [µM]
11 | > 10 | > 10 | > 10 | Cc1ccc([N+](=O)[O-])cc1S(=O)(=O)N(C)/N=C/c1cncc2cc(Br)ccc12 | 6.6 | 11
12 | 0.8 | > 10 | 3.6 | Cc1ccc([N+](=O)[O-])cc1S(=O)(=O)N(C)/N=C/c1cncc2ccccc12 | 0.89 | 0.5
13 | > 10 | > 10 | > 10 | Cc1ccc([N+](=O)[O-])cc1S(=O)(=O)N(C)/N=C/c1cnc2ccccc2c1 | 3 | 6
14 | 5 | > 10 | > 10 | Cc1ccc([N+](=O)[O-])cc1S(=O)(=O)N(C)/N=C/c1onc2ccccc12 | 3.9 | 3.3
15 | 0.86 | > 10 | 5.4 | Cc1ccc([N+](=O)[O-])cc1S(=O)(=O)N(C)/N=C/c1cnc2ccccn12 | 0.35 | 0.68
16 | 2.2 | > 10 | 9 | Cc1ccc([N+](=O)[O-])cc1S(=O)(=O)N(C)/N=C/c1cncc2ccc(Br)cc12 | 5.1 | 4.2
17 | 2.3 | > 10 | > 10 | Cc1ccc([N+](=O)[O-])cc1S(=O)(=O)N(C)/N=C/c1ccnc2ccccc12 | 1.5 | 0.8

Source: ChEMBL document CHEMBL1137518, “Synthesis, biological evaluation and molecular modelling of sulfonohydrazides as selective PI3K p110alpha inhibitors” (Bioorg Med Chem, 2007)
